From ChEMBL document CHEMBL4033718, “A novel serine racemase inhibitor suppresses neuronal over-activation in vivo” (Bioorg Med Chem, 2017)

Assays:
[1] = species on record: Homo sapiens; assay: Inhibition of human serine racemase C2D2 mutant assessed as remaining enzyme activity by measuring D-serine production using L-serine as substrate at 1 mM incubated for > 8 hrs
Outline: (§1)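 Recombinant human SRR C2D2 mutant, 8 µg, in 100 mM HEPES pH 8.0 with PLP, 1 mM MgCl2, 5 mM DTT, 1 mM ATP and 20 mM L-Ser. Product derivatized with 0.05% DNP in 2 M HCl for 5 min at 30 °C, then EtOH and 10 M NaOH added. Absorbance at 515 nm read after 10 min at room temperature.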

[2] = molecular target: T1, Serine racemase (Mus musculus) (UniProt Q9QZX7); assay: Inhibition of mouse serine racemase assessed as remaining enzyme activity by measuring D-serine production using L-serine as substrate at 1 mM incubated for > 8 hrs
T1 sequence (whole entry): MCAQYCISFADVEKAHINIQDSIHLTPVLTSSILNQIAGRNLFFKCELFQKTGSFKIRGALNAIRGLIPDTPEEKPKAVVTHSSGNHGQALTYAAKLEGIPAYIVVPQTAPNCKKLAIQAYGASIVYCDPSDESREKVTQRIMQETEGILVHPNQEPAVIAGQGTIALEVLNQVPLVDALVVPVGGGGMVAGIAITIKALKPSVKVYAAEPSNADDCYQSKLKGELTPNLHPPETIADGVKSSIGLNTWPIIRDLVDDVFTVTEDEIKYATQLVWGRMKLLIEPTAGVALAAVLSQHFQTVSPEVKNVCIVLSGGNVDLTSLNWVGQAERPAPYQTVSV
Outline: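 Recombinant mouse Srr, 1.25 µg, in 100 mM HEPES pH 8.0 with PLP, 1 mM MgCl2, 5 mM DTT, 1 mM ATP, 20 mM L-Ser and 1 mM inhibitor. Product derivatized with 0.05% DNP in 2 M HCl for 5 min at 30 °C, then EtOH and 10 M NaOH added. A515 read after 10 min at room temperature.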

[3] = system: Mus musculus; assay: In-vivo inhibition of SRR in Arc-LucTg HL mouse brain assessed as reduction in kainate-induced NMDA-type glutamate receptor activation by measuring decrease in bioluminescence signal at 15 mg/kg, po incubated for 3 hrs followed by kainate treatment measured after 2 hrs relative to control; format: functional
Outline: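 Arc-Luc Tg hairless mice, baseline-imaged, then dosed 15 mg/kg p.o. in PEG-400 (vehicle controls) under 1.5% isoflurane. Basal imaging 3 h later, then kainate 20 mg/kg i.p. in saline. Luciferin EF 150 mg/kg i.p. Images at 2, 4 and 6 h: 60 s, 4×4 binning, ear-to-eye ROI, strongest of about 5 reads. Fold change vs 0 h; two-tailed t test.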

[4] = Inhibition of human serine racemase C2D2 mutant assessed as remaining enzyme activity by measuring D-serine production using L-serine as substrate incubated for > 8 hrs; outline: as §1

Structure (SMILES) | Activity [1] [%] | also measured
O=C(/C=C/c1c(F)cc(F)cc1F)NC(=S)NNC(=O)Cc1cccs1 | 39 | 
O=C(/C=C/c1ccc(F)cc1)NC(=S)NNC(=O)c1cccs1 | 46 | 
O=C(/C=C/c1cc(Br)cc(Br)c1)NC(=S)NNC(=O)CCc1ccccc1 | 44 | 
O=C(Cc1cccs1)NNC(=S)NC(=O)Cc1ccccc1 | 61 | 
Cc1ccc(CNC(=O)NCCNS(=O)(=O)c2cccc(Cl)c2)cc1 |  | Activity [2]: 36%
COc1cccc(OC)c1/C=C/C(=O)NC(=S)NNC(=O)c1cccs1 | 31 | 
O=C(/C=C/c1cc(Br)cc(Br)c1)NC(=S)NNC(=O)Cc1ccccc1 | 20 | fold change (FC) [3]: 1.4; IC50 [4]: 140 µM
O=C(/C=C/c1cc(Br)cc(Br)c1)NC(=S)NNC(=O)Cc1ccc(F)cc1 | 54 | 
O=C(Cc1c(F)cccc1F)NNC(=S)NC(=O)Cc1ccccc1 | 61 | 
O=C(COc1ccc(Cl)cc1)NCC(=O)Nc1ccc(F)c(F)c1F |  | Activity [2]: 35%
CC(C)c1ccc(/C=C/C(=O)NC(=S)NNC(=O)Cc2cccs2)cc1 | 28 | 
COc1cccc(OC)c1/C=C/C(=O)NC(=S)NNC(=O)Cc1cccs1 | 27 | 
O=C(/C=C/c1ccc(F)cc1)NC(=S)NNC(=O)Cc1cccs1 | 22 | 
Cc1ccc(/C=C/S(=O)(=O)NCC(=O)OCc2ccc(Cl)c(Cl)c2)cc1 |  | Activity [2]: 32%
O=C(/C=C/c1ccc(F)cc1)NC(=S)NNC(=O)Cc1ccccc1 | 45 | 
O=C(/C=C/c1ccc(C(F)(F)F)cc1)NC(=S)NNC(=O)Cc1cccs1 | 44 | 
O=C(Cc1cc(F)cc(F)c1)NNC(=S)NC(=O)Cc1ccccc1 | 55 | 
O=C(/C=C/c1c(F)cc(F)cc1F)NC(=S)NNC(=O)Cc1ccccc1 | 38 | 
O=C(O)CC(=O)O [MALONIC ACID] | 63 | IC50 [4]: 770 µM

The next lines start with results.

Activity [1] [%] | Structure (SMILES) | also measured
53 | Cc1cccc(CC(=O)NNC(=S)NC(=O)Cc2ccccc2)c1 | 
24 | Cc1ccc(/C=C/C(=O)NC(=S)NNC(=O)Cc2cccs2)cc1 | 
32 | COc1cccc(OC)c1/C=C/C(=O)NC(=S)NNC(=O)Cc1ccccc1 | 
77 | Cc1ccc(S(=O)(=O)Nc2ccccc2NC(=O)Nc2ccc(Cl)c(Cl)c2)cc1 | IC50 [4]: 280 µM
62 | O=C(Cc1ccc(F)cc1)NNC(=S)NC(=O)Cc1ccccc1 | 
49 | O=C(Cc1ccc(F)cc1)NNC(=S)NC(=O)Cc1ccc(F)cc1 | 
41 | Cc1ccc(/C=C/S(=O)(=O)NCC(=O)Nc2ccc(OCc3ccccc3)cc2)cc1 | IC50 [4]: 270 µM
23 | O=C(/C=C/c1ccc(Cl)cc1)NC(=S)NNC(=O)Cc1cccs1 | 
